pEC50: −log10 of the molar value.
What was measured:
integrin CD11a/CD18 = integrin CD11a/CD18 (Homo sapiens, UniProt P20701); experiment: adhesion of K562 CD11a/CD18 cells to immobilized ICAM-1; type: cell-based; conditions: for selectivity for integrin CD11b/CD18 over CD11a/CD18: K562 CD11b/CD18 vs K562 CD11a/CD18 cell adhesion
Outline: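 K562 cells stably transfected with wild-type integrin CD11a/CD18. Test compound obtained as pure powder and assessed for its ability to increase adhesion of these cells to immobilized ICAM-1. This is compared with adhesion of K562 CD11b/CD18 cells to judge selectivity.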

integrin CD11b/CD18 = integrin CD11b/CD18 (Homo sapiens, UniProt P11215); experiment: adhesion of K562 CD11b/CD18 cells to immobilized Fibrinogen; type: cell-based; conditions: for pEC50: read-out: EC50 (Effective Concentration for 50% increase in cell adhesion), K562 CD11b/CD18 cells, ligand Fg, NB=No increase in binding of K562 CD11b/CD18 cells to ligand Fg
Outline: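 K562 cells stably transfected with wild-type integrin CD11b/CD18. Adhesion to immobilized ligand is measured in the presence of test compound. Secondary validation used two ligands, Fg and iC3b. For the analogue series, EC50 (μM) was derived from the increase in adhesion to Fg; absence of any increase was reported as no binding.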

[1] = target: recombinant αA-domain of CD11b/CD18 (Homo sapiens, UniProt P11215); experiment: binding of purified recombinant αA-domain to immobilized Fg; conditions: in words

CCOC(=O)CN1C(=O)S/C(=C\c2ccc(-c3ccc(Cl)cc3Cl)o2)C1=O [compound 2]
selectivity for integrin CD11b/CD18 over CD11a/CD18 (integrin CD11a/CD18): two-fold higher selectivity | level of K562 CD11b/CD18 cell-adhesion in secondary assays (integrin CD11b/CD18; ligands Fg and iC3b): high levels

CCOC(=O)CN1C(=O)S/C(=C\c2ccc(N3CCOCC3)o2)C1=O [compound 3]
pEC50 (integrin CD11b/CD18): < 4.30

COC(=O)CN1C(=O)S/C(=C\c2ccc(Sc3ccccc3)o2)C1=O [compound 5]
pEC50 (integrin CD11b/CD18): < 4.30

CCOC(=O)CN1C(=O)S/C(=C\c2ccc(-c3ccccc3)o2)C1=O [compound 6]
binding of αA-domain to immobilized Fg [1]: increasing its binding to immobilized Fg | selectivity for integrin CD11b/CD18 over CD11a/CD18 (integrin CD11a/CD18): high selectivity | increase of K562 CD11a/CD18 cell adhesion to ICAM-1 (integrin CD11a/CD18; in words): no appreciable binding | ligand efficiency (BEI) (integrin CD11b/CD18): 14

CCOC(=O)CN1C(=O)S/C(=C\c2ccc(-c3ccc(C(=O)O)cc3C)o2)C1=O [compound 11]
pEC50 (integrin CD11b/CD18): < 4.30

COC(=O)CN1C(=O)S/C(=C\c2ccc(-c3ccc(C(=O)O)cc3)o2)C1=O [compound 12]
pEC50 (integrin CD11b/CD18): < 4.30

COC(=O)C(C)N1C(=O)S/C(=C\c2ccc(-c3ccc(Cl)cc3Cl)o2)C1=O (stereo not shown) [compound 13]
agonist activity in words (integrin CD11b/CD18; K562 CD11b/CD18 cell adhesion): inactive | pEC50 (integrin CD11b/CD18): < 4.30

NS(=O)(=O)c1ccc(N2C(=O)S/C(=C\c3ccc(Cc4ccccc4)o3)C2=O)cc1 [compound 22]
pEC50 (integrin CD11b/CD18): < 4.30

Reference: PMC2818319 (Bioorganic & medicinal chemistry letters, 2009)
